CHOP inh: inhibitors of CHOP promoter induction, primary screen, cell-based, unfolded protein response, luciferase reporter. inhibition, % at 10 µM. actives 3.8% (n = 220,000). CHO-K1 CHOP-promoter luciferase, tunicamycin-induced, 15-18 h;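 active = compounds that reduced the stress-induced luciferase reporter signal by more than about 70% of percent inhibition, limit read from the data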;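 also: 0% = tunicamycin plus vehicle and 100% = wells without tunicamycin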
Cardio protect: cardioprotection against H2O2-induced cell death, primary screen, uHTS, H9c2 cells, ATPLite luminescence; H9c2 cardiomyocytes, H2O2 injury protection, 2 h; protection from H2O2 cell death, % at 20 µM; actives 0.63% (n = 360,000); AID 588492, 2011;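 active = compounds giving at least 50% protection of heart cells from peroxide-induced death in the single-dose screen, raw or plate-pattern-corrected value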;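 also: 0% = DMSO wells with peroxide and 100% = DMSO wells without peroxide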
iPSC survival up: enhancers of single-cell hiPSC survival, primary screen, ATPlite luminescence | actives 0.044% (n = 360,000) | 100% = ROCK inhibitor wells, 0% = DMSO | survival enhancement, % at 20 µM; in the data active = survival enhancement above about 18%;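 also: cells exposed to compounds for 16 hours before the ATP read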
UPR CHOP act: activators of apoptotic CHOP UPR arm, primary screen, cell-based, CHO-CHOP luciferase reporter, luminescence, uHTS | UPR activation; percent of tunicamycin response over DMSO baseline | activation, % at 10 µM | AID 449763, 2010 | actives 0.34% (n = 330,000);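 active = at 10 µM dose, activation of 40% or more, normalized to positive control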;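 also: 100% = tunicamycin at 10 µg/mL and 0% = DMSO alone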
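Material: CHO-CHOP cells, stable luciferase reporter of PERK-eIF2a-CHOP signalling; quantity: 500 reporter cells seeded per well; buffer or medium: F12 medium containing 10% fetal bovine serum; compound: one dose, 10 µM in 0.5% DMSO; incubation: 6 h compound treatment, 37 °C; measured by: Steady-Glo luciferase luminescence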
UPR XBP1 act: activators of adaptive XBP1 UPR arm, primary screen, cell-based, CHO-XBP1 luciferase reporter, luminescence, uHTS | AID 463104, 2010 | IRE1-XBP1 UPR activation; percent of tunicamycin response, DMSO as zero | actives 0.33% (n = 330,000) | activation, % at 20 µM;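 active = versus positive control, 20 µM dose yields 30% or more activation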;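 also: 100% = tunicamycin at 10 µg/mL and 0% = DMSO only wells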
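Material: CHO cell line with stable XBP1 luciferase reporter; buffer or medium: F12 medium containing 10% fetal bovine serum; compound: single point, 20 µM final compound, 1% DMSO; incubation: 6 h treatment, 37 °C; measured by: glow luminescence from Steady-Glo reagent; evaluation: activation, % of tunicamycin; control set: tunicamycin high, DMSO low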
* = called active by the depositor. Only a selection was taken, and hits are over-represented in it overall.

What do the screens show for `Cc1cnc(NC(=O)Cc2ccccc2Cl)s1`?
Cardio protect: -4; iPSC survival up: 0; UPR CHOP act: 2; UPR XBP1 act: -6

Results for COc1ccccc1C(=O)Oc1ccc2ccc(=O)oc2c1 ?
Cardio protect: 14; iPSC survival up: 0; UPR CHOP act: 2; UPR XBP1 act: 2

What do the screens show for `O=C(NCc1cccnc1)c1cc(C2CCCCN2S(=O)(=O)c2cccs2)on1` (stereo not given)?
Cardio protect: 1; iPSC survival up: 0

Results for COc1ccccc1C(=O)NNC(=S)NC(=O)c1sc2ccccc2c1Cl ?
CHOP inh: 80*; Cardio protect: 16; iPSC survival up: 3; UPR CHOP act: 13; UPR XBP1 act: 26

Results for Cc1cccc(C)c1NC(=O)NS(=O)(=O)c1ccccc1 ?
Cardio protect: 2; iPSC survival up: 4

Results for O=C(NNC(=O)c1cc(-c2ccc(Cl)cc2Cl)nc2ccccc12)Nc1ccccc1 ?
CHOP inh: 96*; Cardio protect: 39; iPSC survival up: -3; UPR CHOP act: 3; UPR XBP1 act: 5

What do the screens show for `CCc1ccc(Nc2nc(N)nc(CSc3nnnn3-c3ccccc3)n2)cc1`?
CHOP inh: 88*; Cardio protect: -13; iPSC survival up: 0; UPR CHOP act: 1; UPR XBP1 act: -1

How did Cc1nnc(NC(=O)c2ccc(F)c(S(=O)(=O)N3CCOCC3)c2)s1 do in these assays?
Cardio protect: 0; iPSC survival up: 0; UPR CHOP act: 0; UPR XBP1 act: 2

How did CC(C)C[C@@H]1COc2cc(N3CCC[C@H]3CO)ccc2S(=O)(=O)N1 do in these assays?
iPSC survival up: 3

What do the screens show for `Fc1ccc(-c2nnc(-c3ccc(Cl)cc3Cl)o2)cc1`?
CHOP inh: 80*; Cardio protect: -38; iPSC survival up: -3; UPR CHOP act: -8; UPR XBP1 act: -8

How did Cc1ncc(CO)c(/C=N/NC(=O)c2cc(Br)ccc2O)c1O do in these assays?
CHOP inh: 27; Cardio protect: 50*; iPSC survival up: 0; UPR CHOP act: -1; UPR XBP1 act: -3

How did CCCc1[nH]nc2c1C(/C(C)=C/c1ccccc1)C(C#N)=C(N)O2 (stereo not given) do in these assays?
CHOP inh: 71*; Cardio protect: 13; iPSC survival up: 0; UPR CHOP act: 0; UPR XBP1 act: -5

What do the screens show for `Cc1ccc(-c2nc3ncccc3o2)cc1NC(=O)c1cc2ccccc2o1`?
CHOP inh: 70*; Cardio protect: 37; iPSC survival up: -2; UPR CHOP act: -3; UPR XBP1 act: -6

Results for CC1=C(C(=O)OC(C)C)C(c2cccc(F)c2)N2C(=O)C(C)SC2=N1 (stereo not given) ?
CHOP inh: 74*; Cardio protect: 11; iPSC survival up: -2; UPR CHOP act: -3; UPR XBP1 act: -4

How did O=C1Nc2ccccc2N=C(c2ccccc2)C1N(C(=O)c1ccnc2ccccc12)c1ccccc1 (stereo not given) do in these assays?
Cardio protect: 4; iPSC survival up: 1

Results for Nc1cc([N+](=O)[O-])cc2oc(-c3ccccc3)cc12 ?
Cardio protect: -8; iPSC survival up: -1; UPR CHOP act: 6; UPR XBP1 act: 10

How did Cc1cccc(C2(c3cccc(C)c3)CC2C(=O)Nc2ccc([N+](=O)[O-])cc2O)c1 (stereo not given) do in these assays?
CHOP inh: 103*; Cardio protect: -23; iPSC survival up: 0; UPR CHOP act: 10; UPR XBP1 act: 2

How did Cc1ccc(/C=C/C(=O)c2c(C)nc3ccccn23)cc1 do in these assays?
CHOP inh: -60; Cardio protect: 31; iPSC survival up: -2; UPR CHOP act: 5; UPR XBP1 act: 8

Compound activity as filed in PubChem.
